Measurements taken from ChEMBL document CHEMBL3259731, “Design, synthesis, and biological evaluation of novel FAK scaffold inhibitors targeting the FAK-VEGFR3 protein-protein interaction” (Eur J Med Chem, 2014).
The source made the active and inactive calls. No cut-off for these calls is given here.

Key:
MIA PaCa-2 = assay: Cytotoxicity against human MIAPaCa2 cells transfected with retroviral expression vector pMSCV-LucSh assessed as growth inhibition at 50 uM after 72 hrs by MTS assay; format: functional, cell-based
Method in brief: (§1)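 Cells seeded at 5000/well, attached overnight, then given 50 µM of each analog for 72 h at 37 °C. MTS reagent added for about 1 h, absorbance read at 570 nm. Viability normalized to DMSO/untreated controls. Three independent experiments, each with 3–5 replicate wells per concentration. Cells kept in DMEM with 10% FBS.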

PANC-1 = assay: Cytotoxicity against human PANC1 cells transfected with retroviral expression vector pMSCV-LucSh assessed as growth inhibition at 50 uM after 72 hrs by MTS assay; format: functional, cell-based; method in brief: as §1
C8161 = assay: Cytotoxicity against human C8161 cells assessed as growth inhibition at 50 uM after 72 hrs by MTS assay; format: functional, cell-based
Method in brief: (§2)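 MTS assay. Cells kept in DMEM with 10% FBS, plated at 5000 cells/well and left to attach overnight, then exposed to compound (screening at 50 µM) for 72 h at 37 °C. MTS reagent added for about 1 h, then absorbance read at 570 nm. Viability normalized to DMSO/untreated controls. Three independent experiments, 3–5 replicate wells per concentration.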

A-375 = assay: Cytotoxicity against human A375 cells assessed as growth inhibition at 50 uM after 72 hrs by MTS assay; format: functional, cell-based; method in brief: as §2
U-87MG ATCC = assay: Cytotoxicity against human U87 cells assessed as growth inhibition at 50 uM after 72 hrs by MTS assay; format: functional, cell-based; method in brief: as §2
MDA-MB-231 = assay: Cytotoxicity against human MDA-MB-231 cells assessed as growth inhibition at 50 uM after 72 hrs by MTS assay; format: functional, cell-based; method in brief: as §2
Focal adhesion kinase 1 = Focal adhesion kinase 1 (Homo sapiens, UniProt Q05397); assay: Binding affinity to biotinylated human FAK FAT domain by biolayer interoferometry
Method in brief: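 Bio-layer interferometry on super streptavidin biosensor tips, pre-wetted in buffer for a baseline before FAT protein immobilization. Association and dissociation measured over 210 s at two small-molecule concentrations. Kon, Koff and Kd derived from the kinetic fits.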

Chain of Focal adhesion kinase 1 (Q05397 2-1052 limits assumed): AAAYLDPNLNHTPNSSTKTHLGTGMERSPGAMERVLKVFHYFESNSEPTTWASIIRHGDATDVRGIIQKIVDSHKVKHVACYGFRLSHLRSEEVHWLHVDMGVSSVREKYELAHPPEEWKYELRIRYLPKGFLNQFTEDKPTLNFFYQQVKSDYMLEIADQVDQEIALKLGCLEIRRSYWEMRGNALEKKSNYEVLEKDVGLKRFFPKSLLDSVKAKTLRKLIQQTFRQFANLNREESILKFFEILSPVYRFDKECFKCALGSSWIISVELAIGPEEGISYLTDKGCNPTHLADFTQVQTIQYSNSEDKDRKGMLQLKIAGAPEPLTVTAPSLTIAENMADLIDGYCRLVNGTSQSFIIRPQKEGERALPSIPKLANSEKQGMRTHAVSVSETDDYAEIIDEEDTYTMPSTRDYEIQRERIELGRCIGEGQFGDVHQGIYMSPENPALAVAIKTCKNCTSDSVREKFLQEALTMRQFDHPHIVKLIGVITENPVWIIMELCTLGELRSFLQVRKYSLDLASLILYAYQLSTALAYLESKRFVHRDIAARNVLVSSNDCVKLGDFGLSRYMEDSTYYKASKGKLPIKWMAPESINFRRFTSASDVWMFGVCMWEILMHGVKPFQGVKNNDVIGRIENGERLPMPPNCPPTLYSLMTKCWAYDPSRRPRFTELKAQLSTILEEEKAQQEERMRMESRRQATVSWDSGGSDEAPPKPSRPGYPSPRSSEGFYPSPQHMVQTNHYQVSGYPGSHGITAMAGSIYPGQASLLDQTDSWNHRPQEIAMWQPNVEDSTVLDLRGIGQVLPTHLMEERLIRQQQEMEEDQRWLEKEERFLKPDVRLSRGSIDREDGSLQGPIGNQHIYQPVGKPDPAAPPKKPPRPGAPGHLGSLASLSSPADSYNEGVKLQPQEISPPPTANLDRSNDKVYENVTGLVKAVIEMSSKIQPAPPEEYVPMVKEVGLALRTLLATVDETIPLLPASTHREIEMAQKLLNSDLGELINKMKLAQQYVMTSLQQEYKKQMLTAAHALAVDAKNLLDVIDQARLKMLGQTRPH

Structure (SMILES) | growth inhibition (GI) (MIA PaCa-2) | growth inhibition (GI) (PANC-1) | growth inhibition (GI) (C8161) | growth inhibition (GI) (A-375) | growth inhibition (GI) (U-87MG ATCC) | growth inhibition (GI) (MDA-MB-231) | Activity (Focal adhesion kinase 1)
CCCCCCCCCCCCN(CCN(C)C)c1ccccn1 | Active | Active | Active | Active | Active | Active | 
CN(C)CCNc1ccccn1 | inactive | inactive | inactive | inactive | inactive | inactive | inactive
CCCCCCN(CCN(C)C)c1ccccc1 | inactive | inactive | inactive | inactive | inactive | inactive | 
CCCCCCCCCCN(CCN(C)C)c1ccccn1 | Active | Active | Active | Active | Active | Active | 
